From PubChem
V-ATPase pH: regulators of yeast V-ATPase proton pumping, primary screen, pHLuorin cytosolic pH fluorescence | S. cerevisiae | AID 504577, 2011 | response, % at 10 µM | actives 0.37% (n = 350,000); in the data active means response mostly above about 7.3%, no sharp cut-off; inactive means mostly below about 5.4%; further: actives read high
KLK7 zymogen act: proKLK7 zymogen activators, primary screen, biochemical, fluorescence intensity; Kallikrein-7 (Homo sapiens), P49862; purified proKLK7, EDANS-DABCYL substrate fluorescence; 100% is mature enzyme control, 0% vehicle; activation, % at 7 µM; actives 0.9% (n = 370,000); AID 652039, 2013;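 active means activation above the mean of all tested compounds plus 3 SD, computed per campaign excluding outliers beyond control limits, cut at about 13% in these data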
Target sequence (P49862 whole entry, looked up): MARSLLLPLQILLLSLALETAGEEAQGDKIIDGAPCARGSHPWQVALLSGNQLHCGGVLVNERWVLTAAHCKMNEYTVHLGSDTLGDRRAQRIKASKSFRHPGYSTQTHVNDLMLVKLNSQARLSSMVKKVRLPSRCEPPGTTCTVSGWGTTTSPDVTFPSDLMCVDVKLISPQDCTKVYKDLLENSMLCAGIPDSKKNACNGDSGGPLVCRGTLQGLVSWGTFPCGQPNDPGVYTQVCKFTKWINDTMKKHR
T cell modulator: modulators of CD8 T cell-vesicle binding, primary screen, mouse 2C CD8+ T cells, flow cytometry. response (vesicle binding), % at 7 µM. actives 0.068% (n = 330,000). 2C CD8+ T cell-vesicle binding; stronger effect = lower value;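 active means response, share of CD8 T cells binding vesicles, and their 90th percentile fluorescence all below set limits, cut at about 80% in these data, passing the limit was not always enough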;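 further: values below 100% mean blocked vesicle binding to the CD8+ T cells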
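Benchmarks: naked versus QL9-loaded vesicles / Assay system: purified 2C TCR transgenic mouse naive CD8+ T cells / Technique: high-throughput flow cytometry with anti-B7-1 and anti-CD8 staining / Timing: Cell–vesicle co-incubation 1.5 h at 37 °C, staining 20 min on ice / Read-out: percent CD8+ FL2 mean versus row control / Probe or stimulus: QL9-loaded Drosophila micro-vesicles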
Rce1 inh: yeast Rce1p protease inhibitors, primary screen, biochemical, fluorescence, cell-free homogeneous; AID 2563, 2010; actives 0.27% (n = 290,000); calls only; CAAX prenyl protease 2 (Saccharomyces cerevisiae (strain ATCC 204508 / S288c)), Q03530; yeast membranes, quenched prenylated peptide cleavage fluorescence;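 active means fall in fluorescence gain of 50% or more versus controls, with final raw signal at or below 3038400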;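 further: plate controls were neutral control wells for no effect and wells lacking membranes for full effect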
Target sequence (Q03530 whole entry, looked up): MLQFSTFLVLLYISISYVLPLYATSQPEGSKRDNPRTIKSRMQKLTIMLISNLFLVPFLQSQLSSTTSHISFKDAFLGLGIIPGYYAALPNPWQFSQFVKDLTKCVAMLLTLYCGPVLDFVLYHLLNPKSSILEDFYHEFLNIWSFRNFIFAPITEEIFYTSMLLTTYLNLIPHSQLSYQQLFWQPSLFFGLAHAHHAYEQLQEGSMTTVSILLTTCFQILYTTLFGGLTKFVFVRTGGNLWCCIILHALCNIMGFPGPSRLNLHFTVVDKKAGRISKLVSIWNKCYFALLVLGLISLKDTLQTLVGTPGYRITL
CR mimetic SO: reduction of superoxide in aged yeast, primary screen, HTS; superoxide response (% of plate mean), % at 10 µM; actives 0.18% (n = 330,000); AID 2690, 2010; S. cerevisiae aged cells, superoxide DHE fluorescence; stronger effect = lower value;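 active means superoxide response under a set limit, about three screen SD below normal, cut at about 65% in these data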;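 further: yeast aged for seven days with compound at 30 °C before DHE staining; 100% = average MFI of all compound-treated wells on the plate with controls excluded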
MIN6 prolif: inducers of MIN6 beta-cell proliferation, primary screen, ATP luminescence, uHTS; MIN6 cells proliferation, ATPlite luminescence, 48 h; cells starved in 0.2% serum; 100% = growth in 10% serum; proliferation, % at 10 µM; actives 0.29% (n = 330,000); AID 2380, 2010;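 active means compounds whose signal lies at least 3.5 SD above the mean of all wells on their plate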;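 further: 0% = DMSO-treated cells in low-serum medium and 100% = 10% serum control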
* = called active by the depositor; i = inactive; . = no result given; + = active, no number. Compounds with a hit are over-represented: about 1.9% of the library has one in this group of screens.

SMILES | V-ATPase pH | KLK7 zymogen act | T cell modulator | Rce1 inh | CR mimetic SO | MIN6 prolif
COc1ccccc1-c1cc(C(F)(F)F)n2ncc(S(=O)(=O)c3ccccc3)c2n1 | -5.0 | 0.7 | 349.7 | + | 98.2 | -2.0
CCOC(=O)C1=CN(Cc2cccc(-c3ccc4c(c3)OCO4)c2)S(=O)(=O)N(C)C1C (configuration not stated) | 0.1 | 0.3 | . | . | 93.3 | .
COc1ccc(-c2nc(-c3cccc(C)c3)no2)cc1OC | 2.9 | . | 487.3 | i | 96.1 | 2.3
Cc1ccc2nc(Cl)c(C3CC(c4cccs4)=NN3C(=O)CCCC(=O)O)cc2c1 (configuration not stated) | 0.4 | 0.4 | 277.4 | + | 117.6 | -4.3
CN1Cc2sc(NC(=S)NC(=O)c3ccccc3)c(C#N)c2CC1(C)C | 29.4* | 2.0 | 467.9 | . | 108.7 | -4.0
CCN(CC)CCN(C(=O)c1ccc2ccccc2c1)c1nc2ccc(F)cc2s1 | -4.4 | -1.0 | 181.5 | + | 94.3 | -2.0
CC(C)NC(=O)N(C)C[C@H]1Oc2ccc(NS(=O)(=O)c3ccccc3)cc2C(=O)N([C@H](C)CO)C[C@H]1C | -5.4 | 0.1 | 61.8* | . | 99.5 | -1.3
CCOC(=O)C1(CC2CCCCO2)CCN(S(=O)(=O)c2ccc(C)s2)CC1 (configuration not stated) | -2.0 | 0.4 | 13.2* | i | 100.0 | -0.7
O=C1c2ccccc2C(=O)N1CC(=O)N1c2ccccc2CCc2ccccc21 | 6.2 | -0.3 | 212.4 | i | 101.8 | -1.1
C=CCn1cccc(C(=O)Nc2ccc(Cl)cc2)c1=O | -0.8 | 0.5 | 368.1 | i | 98.9 | -1.0
COc1ccc(OCC(=O)c2c(O)c3ccccc3oc2=O)cc1 | 15.7* | . | 143.6 | i | 105.8 | -2.5
CCOc1nc(CC(C)C)c2c(c1C#N)CC(C)(C)OC2 | 20.3* | 0.4 | 273.6 | i | 102.6 | 1.8
Cc1cc(NC(=O)c2oc3ccccc3c2C)ccc1-n1cnnn1 | 7.4 | 1.0 | 273.5 | + | 98.9 | 0.7
CCCCNS(=O)(=O)c1ccc(OCC(=O)OC)cc1 | -3.2 | 0.7 | 6.7* | i | 93.8 | 0.0
Cc1c(O)c(CN(C)C)cc2c1oc(=O)c1ccccc12 | 0.3 | -0.1 | 801.6 | i | 99.5 | 3.9
Cc1c(C)c2c(OCC(=O)N3CCC(C(N)=O)CC3)cc3c(c2oc1=O)CCC(C)(C)O3 | 4.8 | 31.7* | 351.1 | i | 131.2 | 3.3
CCCCCCCN1C2=NCCN2c2ccccc21 | 21.6* | 0.1 | 336.8 | i | 110.6 | -3.0
O=C(NCCOc1ccccc1)c1ccccc1Cl | -1.6 | -0.3 | 403.5 | i | 100.8 | -3.1
CCOC(=O)c1nnn2c1nc(N1CCOCC1)c1ccccc12 | -0.3 | -0.1 | 29.2 | + | 101.1 | -0.2
COc1cccc(C2CC(=O)C3=C(C2)Nc2ccccc2N(C(=O)CCC(=O)O)C3c2ccc(F)cc2)c1 (configuration not stated) | 3.9 | 0.6 | 210.5 | + | 101.0 | -0.3
CCCc1cc(=O)oc2c3c(cc(OCC(=O)NCc4ccncc4)c12)OC(C)(C)CC3 | 2.9 | -6.8 | 240.9 | i | 84.4 | -0.1
FC(F)(F)c1cc(Oc2ccccc2)ncc1-c1nnc(-c2ccccc2Cl)o1 | 1.1 | -0.7 | 201.9 | + | 106.0 | -6.0
C=CC(C)(C)c1c(O)c(CC=C(C)C)c(O)c2c(=O)c3ccc(O)c(O)c3oc12 | 2.1 | . | 32.0* | i | 101.7 | -5.9
O=C(O)c1cccc2cccc(-c3c4ccc(=O)c(O)c-4oc4c(O)c(O)ccc34)c12 | -1.5 | 18.8* | . | . | . | .
CCC(C)NC(=O)Nc1ccc(F)c(Cl)c1 (configuration not stated) | -0.3 | -0.2 | 135.4 | i | 108.8 | -1.7
SMILES | V-ATPase pH | KLK7 zymogen act | T cell modulator | Rce1 inh | CR mimetic SO | MIN6 prolif
COC(=O)[C@]12C[C@H](CC(=O)NCC34CC5CC(CC(C5)C3)C4)C(=O)N(CCC3=CCCCC3)C1=C[C@H](C(C)C)O[C@@H]2C1CC1 | . | 0.3 | . | . | . | .
COc1ccc(CNC(=O)CCS(=O)(=O)Cc2cccc(Cl)c2)c(OC)c1 | 14.3* | 0.9 | 338.3 | i | 106.6 | 1.1
COc1ccc(Nc2nc(-c3sc(N)nc3C)cs2)cc1 | 5.6 | 0.0 | 488.3 | i | 108.4 | -3.3
COC(C/C=C/[C@H](O)[C@@H](C)OCc1ccccc1)OC | 0.6 | 0.5 | 403.5 | + | 94.5 | -0.4
CCCn1c(O)c(N=NC(=O)CNC(=O)Cc2ccc(OC)cc2)c2ccccc21 | 1.2 | 0.0 | 683.1 | + | 83.9 | -0.6
C[C@]12c3[nH]c4ccccc4c3CCN1C(=O)C(CC(=O)NCc1cccc(C(F)(F)F)c1)C[C@@H]2C(=O)N1CCOCC1 (some centres not stated) | 1.8 | 0.3 | 289.1 | . | 107.2 | -3.2
NS(=O)(=O)c1ccc(NC(=O)COC(=O)c2ccc(S(=O)(=O)N3CCOCC3)cc2)cc1 | -0.6 | 0.4 | 239.8 | . | 100.5 | -1.7
COc1ccccc1NC(=O)C(C)OC(=O)C1CCN(S(=O)(=O)c2ccccc2C(F)(F)F)CC1 (configuration not stated) | -2.0 | -0.2 | . | . | . | .
C=CCn1c(Cc2cccs2)nnc1SCC(=O)Nc1ccc(OCc2ccccc2)cc1 | . | -0.3 | . | . | . | .
CCCCCc1ccc(OCCOCCn2c[n+](C)c3ccccc32)c(CCCCC)c1 | -4.1 | . | . | + | . | .
CC(C)N(C(=O)[C@H]1C[C@H](CC(=O)NCCC2=CCCCC2)C(=O)N2CCc3c([nH]c4cc(-c5ccco5)ccc34)[C@]12C)C(C)C | 0.7 | -3.8 | . | . | 90.8 | .
Cc1cc(C)c2nc(N3CCOCC3)c(C#N)cc2c1 | -2.5 | -1.3 | 362.1 | i | 105.0 | 2.9
COc1ccc(CC(N)c2csc(NC(=O)c3cc(C(C)(C)C)nn3Cc3ccccc3)n2)cc1 (configuration not stated) | . | -1.4 | . | . | . | .
Cc1ccc(CNC(=O)CN(C)S(=O)(=O)c2ccc(F)cc2)cc1 | -0.9 | -0.4 | i | . | 106.5 | -2.4
COc1ccc(CCC(C)NC2C3CC4CC(C3)CC2C4)cc1 (configuration not stated) | 15.8* | -0.1 | . | i | . | .
O=C(C(Cc1ccccc1)N1C(=O)c2ccccc2C1=O)N1c2ccccc2CCc2ccccc21 (configuration not stated) | 1.2 | 0.3 | 324.1 | + | 89.4 | -5.0
C=CC[C@H](CC(=O)N(CCO)Cc1ccccc1)C(=O)N[C@@H](COC(=O)[C@@H](CC=C)Cc1ccc(F)cc1)Cc1c[nH]c2ccccc12 | -0.6 | 0.7 | 549.1 | . | 95.4 | -5.0
COc1ccc(/C=N/NC(=O)c2[nH]c3ccc(C)cc3c2-c2ccccc2)c(C(=O)O)c1OC | -0.7 | -0.4 | 229.0 | + | 95.9 | .
O=C(CN1C(=O)C2CC=C(Cl)CC2C1=O)Nc1ccc(C(=O)O)cc1 (configuration not stated) | 2.0 | 0.6 | 293.6 | i | 109.4 | 0.4
